Data: ChEMBL document CHEMBL3608261, “Metabolically programmed iron chelators” (Bioorg Med Chem, 2015)

Columns and labels:
Rattus norvegicus [1] = experiment: Drug metabolism in Sprague-Dawley rat plasma assessed as (S)-4'-(carboxymethoxy)-DADFT level at 300 umol/kg, sc after 8 hrs by HPLC analysis; assay type: ADME, organism-based; details: in vivo
Procedure, shortened: (§1)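 Single sc injection in male Sprague-Dawley rats (250–350 g) of the monosodium salt at 300 µmol/kg, n=3 per time point, killed by CO2 at 0.5–8 h. Plasma came from citrated cardiac blood; organs were frozen. Homogenates were made 1:3 in 0.5 N HClO4, given a methanol rinse, held 30 min at −20 °C, centrifuged, diluted in pH 3.0 phosphate/CH3CN and filtered. RP-amide HPLC, UV 310 nm; values are means, nmol/g wet weight or µM.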

Rattus norvegicus [2] = experiment: Drug metabolism in Sprague-Dawley rat kidney assessed as (S)-4'-(5-carboxypentyloxy)-DADFT level at 300 umol/kg, sc after 0.5 to 1 hrs by HPLC analysis; assay type: ADME, organism-based; details: in vivo; procedure, shortened: as §1
Rattus norvegicus [3] = experiment: Drug metabolism in Sprague-Dawley rat liver assessed as parent compound and metabolite level at 300 umol/kg, sc after 8 hrs by HPLC analysis; assay type: ADME, organism-based; details: in vivo
Procedure, shortened: (§2)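 Rats (male Sprague-Dawley, 250–350 g) were dosed sc once with the monosodium salt, 300 µmol/kg, three animals per time point up to 8 h. Plasma came from citrated cardiac blood; liver was frozen after CO2 euthanasia. Parent and metabolites were quantified by HPLC with UV at 310 nm against linear calibration curves (detection limit 0.25 µM, linear 1–1000 µM). Data are means.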

Rattus norvegicus [4] = experiment: Drug metabolism in Sprague-Dawley rat pancreas assessed as (S)-4'-(3-carboxypropyloxy)-DADFT level at 300 umol/kg, sc after 0.5 hrs by HPLC analysis; assay type: ADME, organism-based; details: in vivo; procedure, shortened: as §1
Rattus norvegicus [5] = experiment: Drug metabolism in Sprague-Dawley rat heart assessed as (S)-4'-(5-carboxypentyloxy)-DADFT level at 300 umol/kg, sc up to 8 hrs by HPLC analysis; assay type: ADME, organism-based; details: in vivo; procedure, shortened: as §1
Rattus norvegicus [6] = experiment: Drug metabolism in Sprague-Dawley rat kidney assessed as (S)-4'-(3-carboxypropyloxy)-DADFT level at 300 umol/kg, sc after 0.5 to 1 hrs by HPLC analysis; assay type: ADME, organism-based; details: in vivo; procedure, shortened: as §1
Sapajus apella = experiment: Iron clearing efficiency in bile duct cannulated Cebus apella assessed as clearance of iron in bile at 75 umol/kg, po measured at 3 hrs intervals for up to 48 hrs relative to control; assay type: functional
[7] = Performance ratio, ratio of iron clearing efficiency in […] at 75 umol/kg, po to iron clearing efficiency in bile duct cannulated Sprague-Dawley rat at 300 umol/kg, po; assay type: functional
Procedure, shortened: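 Performance ratio = mean ICE in iron-overloaded Cebus apella (75 µmol/kg) divided by mean ICE in bile duct-cannulated rats (300 µmol/kg), by the same route.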

Rattus norvegicus [8] = experiment: Drug metabolism in Sprague-Dawley rat pancreas assessed as (S)-4'-(5-carboxypentyloxy)-DADFT level at 300 umol/kg, sc after 0.5 to 8 hrs by HPLC analysis; assay type: ADME, organism-based; details: in vivo; procedure, shortened: as §1
Rattus norvegicus [9] = experiment: Drug metabolism in Sprague-Dawley rat liver assessed as (S)-4'-(5-carboxypentyloxy)-DADFT level at 300 umol/kg, sc after 0.5 to 1 hrs by HPLC analysis; assay type: ADME, organism-based; details: in vivo; procedure, shortened: as §1
Rattus norvegicus [10] = experiment: Drug metabolism in Sprague-Dawley rat kidney assessed as (S)-4'-(carboxymethoxy)-DADFT level at 300 umol/kg, sc after 0.5 hrs by HPLC analysis; assay type: ADME, organism-based; details: in vivo; procedure, shortened: as §1
Rattus norvegicus [11] = experiment: Drug metabolism in Sprague-Dawley rat heart assessed as (S)-4'-(carboxymethoxy)-DADFT level at 300 umol/kg, sc after 1 hr by HPLC analysis; assay type: ADME, organism-based; details: in vivo; procedure, shortened: as §1
Rattus norvegicus [12] = experiment: Drug metabolism in Sprague-Dawley rat pancreas assessed as (S)-4'-(3-carboxypropyloxy)-DADFT level at 300 umol/kg, sc after 1 hr by HPLC analysis; assay type: ADME, organism-based; details: in vivo; procedure, shortened: as §1
Rattus norvegicus [13] = experiment: Drug metabolism in Sprague-Dawley rat pancreas assessed as parent compound level at 300 umol/kg, sc after 0.5 hrs by HPLC analysis; assay type: ADME, organism-based; details: in vivo; procedure, shortened: as §1
Rattus norvegicus [14] = experiment: Drug metabolism in Sprague-Dawley rat kidney assessed as (S)-4'-(carboxymethoxy)-DADFT level at 300 umol/kg, sc after 1 hr by HPLC analysis; assay type: ADME, organism-based; details: in vivo; procedure, shortened: as §1
Rattus norvegicus [15] = experiment: Toxicity in Sprague-Dawley rat assessed as histopathology at 384 umol/kg, po qd for 10 days; assay type: organism-based; details: in vivo, 240 h
Procedure, shortened: (§3)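 Male Sprague-Dawley rats (n=5, 375–400 g) with normal iron stores, housed singly in metabolic cages and weighed daily. Drug given po by gavage as monosodium salt once daily for 10 days, dosed in the morning after overnight fast; fed ~3 h post-drug. Euthanized day 11; CBC, serum chemistries and 25 tissues/rat for outside histopathology; age-matched untreated controls.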

Rattus norvegicus [16] = experiment: Toxicity in Sprague-Dawley rat assessed as mortality at 384 umol/kg, po qd for 10 days; assay type: organism-based; details: in vivo, 240 h; procedure, shortened: as §3
Rattus norvegicus [17] = experiment: Iron clearing efficiency in bile duct cannulated Sprague-Dawley rat assessed as clearance of iron in urine at 300 umol/kg, po measured at 3 hrs intervals for up to 48 hrs relative to control; assay type: functional
Rattus norvegicus [18] = experiment: Drug metabolism in Sprague-Dawley rat heart assessed as (S)-4'-(carboxymethoxy)-DADFT level at 300 umol/kg, sc after 2 to 8 hrs by HPLC analysis; assay type: ADME, organism-based; details: in vivo; procedure, shortened: as §1
Rattus norvegicus [19] = experiment: Iron clearing efficiency in bile duct cannulated Sprague-Dawley rat assessed as clearance of iron in bile at 300 umol/kg, po measured at 3 hrs intervals for up to 48 hrs relative to control; assay type: functional
Procedure, shortened: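 Non-iron-overloaded male Sprague-Dawley rats (400–450 g) with cannulated bile ducts received 300 µmol/kg po or sc. […] Bile was sampled every 3 h for up to 48 h and urine at 24 h intervals. ICE = (treated minus control iron excretion) / theoretical output (2:1 ligand:Fe) × 100 over 48 h. Mean ± SEM.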

Rattus norvegicus [20] = experiment: Drug metabolism in Sprague-Dawley rat plasma assessed as parent compound and metabolite level at 300 umol/kg, sc after 8 hrs by HPLC analysis; assay type: ADME, organism-based; details: in vivo, read-out: Drug metabolism; procedure, shortened: as §2
Rattus norvegicus [21] = experiment: Drug metabolism in Sprague-Dawley rat pancreas assessed as (S)-4'-(carboxymethoxy)-DADFT level at 300 umol/kg, sc after 4 to 8 hrs by HPLC analysis; assay type: ADME, organism-based; details: in vivo; procedure, shortened: as §1
Rattus norvegicus [22] = experiment: Drug metabolism in Sprague-Dawley rat liver assessed as parent compound and (S)-4'-(3-carboxypropyloxy)-DADFT level at 300 umol/kg, sc after 8 hrs by HPLC analysis; assay type: ADME, organism-based; details: in vivo; procedure, shortened: as §1
Rattus norvegicus [23] = experiment: Toxicity in Sprague-Dawley rat assessed as BUN level in blood at 384 umol/kg, po qd for 10 days; assay type: organism-based; details: in vivo, 240 h
Procedure, shortened: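 Male Sprague-Dawley rats (n=5, 375–400 g) with normal iron stores were housed in metabolic cages. Drug was given po as the monosodium salt, once daily for 10 days at 384 µmol/kg/day. Rats were fasted overnight, dosed in the morning, and fed about 3 h post-drug. They were euthanized on day 11, and blood was taken for serum chemistry including BUN. Age-matched untreated rats served as controls.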

Rattus norvegicus [24] = experiment: Drug metabolism in Sprague-Dawley rat pancreas assessed as (S)-4'-(5-carboxypentyloxy)-DADFT level at 300 umol/kg, sc after 4 to 8 hrs by HPLC analysis; assay type: ADME, organism-based; details: in vivo; procedure, shortened: as §1
Rattus norvegicus [25] = experiment: Drug metabolism in Sprague-Dawley rat kidney assessed as (S)-4'-(3-carboxypropyloxy)-DADFT level at 300 umol/kg, sc after 8 hrs by HPLC analysis; assay type: ADME, organism-based; details: in vivo; procedure, shortened: as §1
Rattus norvegicus [26] = experiment: Drug metabolism in Sprague-Dawley rat kidney assessed as (S)-4'-(carboxymethoxy)-DADFT level at 300 umol/kg, sc after 8 hrs by HPLC analysis; assay type: ADME, organism-based; details: in vivo; procedure, shortened: as §1
Rattus norvegicus [27] = experiment: Drug metabolism in Sprague-Dawley rat heart assessed as parent compound level at 300 umol/kg, sc after 0.5 hrs by HPLC analysis; assay type: ADME, organism-based; details: in vivo; procedure, shortened: as §1
Rattus norvegicus [28] = experiment: Drug metabolism in Sprague-Dawley rat plasma assessed as parent compound and metabolite level at 300 umol/kg, sc after 4 hrs by HPLC analysis; assay type: ADME, organism-based; details: in vivo; procedure, shortened: as §2
Rattus norvegicus [29] = experiment: Drug metabolism in Sprague-Dawley rat kidney assessed as (S)-4'-(carboxymethoxy)-DADFT level at 300 umol/kg, sc after 2 hrs by HPLC analysis; assay type: ADME, organism-based; details: in vivo; procedure, shortened: as §1
Rattus norvegicus [30] = experiment: Drug metabolism in Sprague-Dawley rat heart assessed as (S)-4'-(3-carboxypropyloxy)-DADFT level at 300 umol/kg, sc after 0.5 to 1 hrs by HPLC analysis; assay type: ADME, organism-based; details: in vivo; procedure, shortened: as §1
Rattus norvegicus [31] = experiment: Drug metabolism in Sprague-Dawley rat heart assessed as (S)-4'-(carboxymethoxy)-DADFT level at 300 umol/kg, sc after 0.5 hrs by HPLC analysis; assay type: ADME, organism-based; details: in vivo; procedure, shortened: as §1
Rattus norvegicus [32] = experiment: Drug metabolism in Sprague-Dawley rat pancreas assessed as (S)-4'-(3-carboxypropyloxy)-DADFT level at 300 umol/kg, sc after 4 to 8 hrs by HPLC analysis; assay type: ADME, organism-based; details: in vivo; procedure, shortened: as §1

## C[C@]1(C(=O)O)CSC(c2ccc(OCCCCCCO)cc2O)=N1
Rattus norvegicus [1]
  Drug metabolism: metabolite_detected
Rattus norvegicus [2]
  Drug metabolism: metabolite_detected
Rattus norvegicus [3]
  Drug metabolism: metabolite_detected
Rattus norvegicus [4]
  Drug metabolism: 19 nmol/g
Rattus norvegicus [5]
  Drug metabolism: metabolite_notdetected
Rattus norvegicus [6]
  Drug metabolism: 300 nmol/g
Sapajus apella
  Activity: 90%
[7]
  Ratio: 2.2
Rattus norvegicus [8]
  Drug metabolism: metabolite_notdetected
Rattus norvegicus [9]
  Drug metabolism: metabolite_detected
Rattus norvegicus [10]
  Drug metabolism: 156 nmol/g
Rattus norvegicus [11]
  Drug metabolism: 23 nmol/g
Rattus norvegicus [12]
  Drug metabolism: 23 nmol/g
Rattus norvegicus [13]
  Drug metabolism: < 5 nmol/g
Rattus norvegicus [14]
  Drug metabolism: 201 nmol/g
Rattus norvegicus [15]
  Activity: Non-toxic
Rattus norvegicus [16]
  Activity: Non-toxic
Rattus norvegicus [17]
  Activity: 4%
Rattus norvegicus [18]
  Drug metabolism: metabolite_notdetected
Rattus norvegicus [19]
  Activity: 96%
Rattus norvegicus [20]
  concentration: 23 µM
Rattus norvegicus [21]
  Drug metabolism: metabolite_notdetected
Rattus norvegicus [22]
  Drug metabolism: metabolite_notdetected
Rattus norvegicus [23]
  Activity: 20 mg/dL
Rattus norvegicus [24]
  Drug metabolism: metabolite_notdetected
Rattus norvegicus [25]
  Drug metabolism: metabolite_notdetected
Rattus norvegicus [26]
  Drug metabolism: 5 nmol/g
Rattus norvegicus [27]
  Drug metabolism: 26 nmol/g
Rattus norvegicus [28]
  Drug metabolism: Not Active
Rattus norvegicus [29]
  Drug metabolism: 161 nmol/g
Rattus norvegicus [30]
  Drug metabolism: 46 nmol/g
Rattus norvegicus [31]
  Drug metabolism: 17 nmol/g
Rattus norvegicus [32]
  Drug metabolism: metabolite_notdetected
